# Bioassay records: PubChem BioAssay, several laboratories
# Most compounds without a hit are left out; they make up all but 2.2% or so of the library.
# ASAP1 inh: inhibitors of human ASAP1 ArfGAP activity. ASAP1-stimulated ARF1 GTP hydrolysis, GDP FP detection. 0.19% of 360,000 active. inhibition, % at 16.5 µM; in the data active = inhibition above about 25%
# V-ATPase pHluor: regulators of yeast V-ATPase proton transport; response, % at 10 µM; 0.37% of 350,000 active; AID 504577; S. cerevisiae, pHLuorin cytosolic pH fluorescence; in the data active = response mostly above about 7.3%, no sharp cut-off; inactive = mostly below about 5.4%; also: actives read high
# ARFGAP1 inh: inhibitors of rat ARFGAP1. Arfgap1-stimulated ARF1 GTP hydrolysis, GDP FP detection. Q62848. AID 651572. 0.26% of 360,000 active. inhibition, % at 16.5 µM;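 active = inhibition above a per-plate limit, mean inhibition of low control wells plus 3 SD, cut at about 25% in these data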
# Target sequence (Q62848 1-136 limits assumed): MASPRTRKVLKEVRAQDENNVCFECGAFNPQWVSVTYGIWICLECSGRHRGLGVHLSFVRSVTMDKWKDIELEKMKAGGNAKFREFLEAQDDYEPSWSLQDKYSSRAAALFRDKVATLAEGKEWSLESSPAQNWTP
#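 System: truncated rat Arfgap1 GAP domain / Benchmarks: high control wells lacking Arfgap1, low control full reaction with DMSO / Times: compound-enzyme preincubation 20 min, reaction 120 min, detection 60 min, 25 °C / Repeats: one replicate per compound / Also added: human ARF1(Δ1-17)-GTP substrate / Measured by: Tracer-displacement fluorescence polarization with EDTA stop, 620/688 nm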
# NRP1-CendR mod: NRP-1/CendR interaction modulation. 0.85% of 360,000 active. FAM-RPARPAR peptide binding to NRP-1, fluorescence polarization. inhibition, % at 25 µM. O14786;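 active = inhibition or corrected inhibition above about 18%, plus a signal ratio from 0.5 to 1.5, limit read from the data, passing the limit was not always enough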
# Granule exo inh: lytic granule exocytosis inhibition; inhibition, % at 10 µM; TALL-104 LAMP-1 surface exposure, flow cytometry; cells stimulated with thapsigargin and PMA; 0.66% of 360,000 active; AID 651702;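 active = inhibition above about 55%, limit read from the data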
# Numbers stand for hits; 0 = inactive; - = no result given.
SMILES,ASAP1 inh,V-ATPase pHluor,ARFGAP1 inh,NRP1-CendR mod,Granule exo inh
Cc1sc2ncn(CC(=O)N3CCN(c4ccccn4)CC3)c(=O)c2c1S(=O)(=O)N1CCCCC1,0,0,0,31,0
Cc1c(C(=O)N2CCOCC2)c(S(=O)(=O)Nc2cccc(C#N)c2)c(C)n1C,0,0,0,22,0
O=C(C(=Cc1ccccc1)c1ccccc1)c1ccccc1,0,-,0,0,0
COc1ccc(-c2csc3ncnc(N4CCN(S(=O)(=O)c5ccc(C(C)=O)cc5)CC4)c23)cc1,0,17,0,0,0
COc1ccc(C(=O)Nc2ccc(C(=O)OCC(=O)c3cccc4ccccc34)cc2)cc1,0,0,0,32,0
CCOC(=O)c1ccc(NC(=O)COc2ccc(CNCCO)cc2OCC)cc1,0,0,0,0,0
CCCN1CCC(=O)N([C@H](COc2ccccc2)CC(C)C)CC1,0,0,0,28,0
C/C(=N\NC(=S)NCCc1ccccc1)c1ccc(Cl)cc1Cl,0,0,0,0,88
O=C(NCc1ccccc1)C1C(c2ccc3c(c2)OCO3)=Nc2ccccc2N1C(=O)c1ccco1 (configuration not stated),0,-,0,0,0
C[C@]12CC[C@@H]3c4ccc(OC(=O)c5ccccc5)cc4CC[C@H]3[C@@H]1CC[C@@H]2O,0,0,0,0,60
Cc1cc(N2CCN(CC(C)(C)O)C[C@@H]2C)ccc1N1CCN(Cc2ccccc2)[C@@H](C)C1,0,-,0,-,-
CC(C)C(NC=C1C(=O)OC(C)(C)OC1=O)C(=O)O (configuration not stated),0,0,0,0,0
CCC(CC)CC1CN2CCc3cc(OC)c(OC)cc3C2CC1(O)CC (configuration not stated),0,0,0,0,0
Cc1cc(CN2CCCC(N3CCc4ccccc4C3)C2)cc(C)c1O (configuration not stated),0,0,0,0,0
Cc1ccc(OCc2ccc(Br)cc2)c([N+](=O)[O-])n1,0,-,0,-,-
CC(C)(C)C(=O)OCc1nc(-c2ccc(C(F)(F)F)cc2)cs1,0,21,0,0,0
O=C(Nc1ccccc1C(=O)NCC1CC1)c1cccs1,0,-,0,-,-
O=C(Nc1ccccc1C(=O)NCCc1ccc(O)cc1)c1ccco1,0,0,0,0,0
N#Cc1c(C#N)c(SSc2c(C#N)c(C#N)c(N)n2-c2ccccc2)n(-c2ccccc2)c1N,0,0,0,0,96
CC(CCc1ccccc1)NS(=O)(=O)c1ccc(Cl)c(C(=O)O)c1 (configuration not stated),0,0,0,0,0
C[C@H]1[C@H](c2ccccc2)Oc2cccc(NCCc3ccccc3)c2S(=O)(=O)N1Cc1ccc(F)cc1,0,-,0,-,-
O=S(=O)(c1cccs1)N1CCCCC1,0,0,0,35,0
COc1cc2c(c(OC)c1OC)C(=O)CO2,0,0,0,18,0
COc1ccc(N2CCCC2)c(NC(=O)c2ccc(Br)o2)c1,0,0,0,61,0
CN1CCCCC(NC(=O)c2cccc([N+](=O)[O-])c2)C1=O (configuration not stated),0,-,0,-,-
SMILES,ASAP1 inh,V-ATPase pHluor,ARFGAP1 inh,NRP1-CendR mod,Granule exo inh
Cc1ccc(NC(=O)c2cccc(Cl)c2)nc1,0,0,0,24.9,0
CC/C(=C\C1CCCCC1)C(NP(=O)(c1ccccc1)c1ccccc1)c1ccccc1 (configuration not stated),0,0,0,0,59
O=C1N[C@@H](Cc2ccccc2)COC(=O)[C@H](Cc2ccc(F)cc2)CC/C=C/C[C@@H]1CC(=O)N(CCO)Cc1ccccc1,0,0,0,0,58.0
Cc1ccc(S(=O)(=O)NC(=O)C2(C)CCN2C(=O)CC2CCCC2)nc1 (configuration not stated),0,-,0,0,0
O=C(CCCNC(=O)/C(=C\c1ccc(F)cc1)NC(=O)c1ccccc1)OCc1ccccc1,0,0,0,30.7,0
O=C(c1ccc(F)cc1)C(CN1CCOCC1)c1ccccc1 (configuration not stated),0,0,0,27,0
C[C@@H]1CC=C[C@H]2[C@H]1C(=O)N(Cc1ccccc1)[C@H]2c1ccc(/C=C/c2ccccc2)cc1F,0,0,0,29,0
Cc1ccc(C(=O)COC(=O)c2cc(Cl)ccc2O)cc1[N+](=O)[O-],0,0,0,45,0
CCN(CC)CCNC(=O)c1ccc(NC(=O)CC(NC(=O)c2ccccc2Cl)c2ccccc2)cc1 (configuration not stated),0,0,0,0,0
CC(=O)N1CCN(c2ccccc2NC(=O)c2cc(Br)ccc2Cl)CC1,0,18,0,0,0
COc1ccc(C(=O)NCCS(=O)(=O)N2CCc3ccccc3C2)cc1,0,0,0,0,0
CCOc1ccc(NC(=O)CN2C(=O)C(C)SC(C)C2=O)cc1 (configuration not stated),0,0,0,25,0
Cc1[nH]c2ccccc2c1C(=O)CSc1ncn[nH]1,0,0,0,0,0
O=C(N[C@H](C(=O)N1CCC[C@H]1C(=O)NCc1ccccc1)C1CCCCC1)c1ccc(Cl)cc1Cl,0,-,0,-,-
CCSc1nnc(NC(=O)c2cccs2)s1,0,16,0,0,0
